Data as given in ChEMBL document CHEMBL4834456, “Discovery of 3,4-dihydrobenzo[f][1,4]oxazepin-5(2H)-one derivatives as a new class of ROCK inhibitors for the treatment of glaucoma” (Bioorg Med Chem Lett, 2021).
Activity calls are given as the source filed them. The calls are words filed in the database; no cut-off is given here.

Key:
[1] = biological target: T1, Rho-associated protein kinase 1 (Homo sapiens, UniProt Q13464); test: Inhibition of wild type partial length human ROCK1 (M1 to R415 residues) expressed in mammalian expression system by Euro-fins kinase profiler assay
Summary of the method: (§1)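 IC50 values from the Eurofins Kinase Profiler service; averages of two independent experiments, mean ± SD.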
Target sequence in this assay (Q13464 whole entry, the tested form may be a part): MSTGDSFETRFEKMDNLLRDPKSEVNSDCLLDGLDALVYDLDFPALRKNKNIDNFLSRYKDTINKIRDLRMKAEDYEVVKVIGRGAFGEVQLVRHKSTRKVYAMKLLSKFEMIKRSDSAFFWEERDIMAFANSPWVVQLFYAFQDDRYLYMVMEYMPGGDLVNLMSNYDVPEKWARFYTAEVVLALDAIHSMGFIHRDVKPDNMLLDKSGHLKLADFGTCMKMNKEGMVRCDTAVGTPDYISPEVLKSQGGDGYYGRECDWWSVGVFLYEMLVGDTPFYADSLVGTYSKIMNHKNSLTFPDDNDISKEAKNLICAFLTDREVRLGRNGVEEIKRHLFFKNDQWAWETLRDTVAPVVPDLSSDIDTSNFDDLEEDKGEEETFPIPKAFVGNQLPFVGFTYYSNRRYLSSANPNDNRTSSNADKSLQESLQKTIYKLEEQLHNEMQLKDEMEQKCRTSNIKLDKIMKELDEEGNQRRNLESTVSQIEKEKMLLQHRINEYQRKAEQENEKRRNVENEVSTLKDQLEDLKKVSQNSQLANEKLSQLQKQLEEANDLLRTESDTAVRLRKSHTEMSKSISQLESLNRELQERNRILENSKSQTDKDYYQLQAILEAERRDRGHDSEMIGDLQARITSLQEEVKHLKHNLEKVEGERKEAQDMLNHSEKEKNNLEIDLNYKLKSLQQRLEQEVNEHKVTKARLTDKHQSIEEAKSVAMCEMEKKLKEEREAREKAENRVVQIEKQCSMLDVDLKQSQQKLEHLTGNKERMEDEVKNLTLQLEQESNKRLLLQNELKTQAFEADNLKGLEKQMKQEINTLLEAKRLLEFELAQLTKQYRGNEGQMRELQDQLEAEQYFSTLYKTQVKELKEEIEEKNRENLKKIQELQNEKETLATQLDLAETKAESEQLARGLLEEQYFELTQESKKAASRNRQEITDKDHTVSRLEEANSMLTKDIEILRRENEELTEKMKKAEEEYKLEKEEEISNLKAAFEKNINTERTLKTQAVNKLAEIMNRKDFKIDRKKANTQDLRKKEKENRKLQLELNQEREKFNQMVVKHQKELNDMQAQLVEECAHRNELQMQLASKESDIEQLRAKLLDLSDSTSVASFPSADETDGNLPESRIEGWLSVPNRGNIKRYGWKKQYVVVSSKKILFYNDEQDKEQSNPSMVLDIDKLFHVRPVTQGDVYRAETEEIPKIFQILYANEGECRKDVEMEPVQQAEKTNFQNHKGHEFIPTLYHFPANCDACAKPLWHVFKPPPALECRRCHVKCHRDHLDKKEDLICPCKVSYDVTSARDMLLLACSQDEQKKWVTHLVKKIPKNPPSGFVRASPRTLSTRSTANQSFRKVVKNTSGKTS

[2] = biological target: T2, Rho-associated protein kinase 2 (Homo sapiens, UniProt O75116); test: Inhibition of wild type partial length human ROCK1 (M1 to T431 residues) expressed in Mammalian expression system by Euro-fins kinase profiler assay; summary of the method: as §1
Target sequence in this assay (O75116 whole entry, the tested form may be a part): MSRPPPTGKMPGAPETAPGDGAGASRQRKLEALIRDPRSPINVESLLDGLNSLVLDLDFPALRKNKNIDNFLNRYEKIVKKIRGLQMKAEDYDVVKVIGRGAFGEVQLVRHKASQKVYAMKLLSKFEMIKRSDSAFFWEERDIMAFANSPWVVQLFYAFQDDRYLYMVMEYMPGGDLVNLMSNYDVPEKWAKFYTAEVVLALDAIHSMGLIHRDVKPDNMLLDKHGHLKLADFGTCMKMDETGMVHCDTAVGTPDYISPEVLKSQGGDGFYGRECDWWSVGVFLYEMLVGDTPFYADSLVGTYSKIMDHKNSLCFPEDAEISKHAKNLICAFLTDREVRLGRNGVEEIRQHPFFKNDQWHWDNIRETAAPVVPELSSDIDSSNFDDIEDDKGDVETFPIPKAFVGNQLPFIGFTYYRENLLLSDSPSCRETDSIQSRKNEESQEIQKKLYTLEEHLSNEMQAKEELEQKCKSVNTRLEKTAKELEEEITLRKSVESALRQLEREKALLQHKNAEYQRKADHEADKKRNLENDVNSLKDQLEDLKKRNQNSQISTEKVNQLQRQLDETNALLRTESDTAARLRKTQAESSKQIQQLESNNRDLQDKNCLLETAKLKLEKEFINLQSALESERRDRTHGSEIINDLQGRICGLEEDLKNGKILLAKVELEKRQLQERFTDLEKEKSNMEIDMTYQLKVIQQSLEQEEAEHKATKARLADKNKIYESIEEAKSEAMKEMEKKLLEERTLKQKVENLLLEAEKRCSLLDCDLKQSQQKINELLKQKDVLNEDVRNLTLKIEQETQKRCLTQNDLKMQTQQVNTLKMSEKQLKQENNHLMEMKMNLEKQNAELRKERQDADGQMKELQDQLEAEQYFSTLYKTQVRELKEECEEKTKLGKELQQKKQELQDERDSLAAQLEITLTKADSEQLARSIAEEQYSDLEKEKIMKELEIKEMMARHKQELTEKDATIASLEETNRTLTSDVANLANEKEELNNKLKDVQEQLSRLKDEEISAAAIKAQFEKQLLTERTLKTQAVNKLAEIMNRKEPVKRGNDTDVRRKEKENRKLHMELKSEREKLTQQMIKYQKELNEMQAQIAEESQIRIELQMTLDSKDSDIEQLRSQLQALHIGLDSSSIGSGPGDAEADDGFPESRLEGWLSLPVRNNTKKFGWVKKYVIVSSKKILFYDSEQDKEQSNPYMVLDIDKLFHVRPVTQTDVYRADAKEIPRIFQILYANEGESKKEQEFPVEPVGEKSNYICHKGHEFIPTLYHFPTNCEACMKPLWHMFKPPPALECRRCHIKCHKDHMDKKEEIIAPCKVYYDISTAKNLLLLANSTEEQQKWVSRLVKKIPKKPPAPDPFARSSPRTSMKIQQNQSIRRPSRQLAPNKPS

[3] = system: Oryctolagus cuniculus; test: Antiglaucoma activity in topically treated NZW rabbits assessed as reduction of intra ocular pressure measured after 1 hr relative to control; type: functional; design: scale not given: the % may be the effect or the level left
Summary of the method: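 Ocular normotensive NZW rabbits received 0.3% eye drops topically in one eye and vehicle in the contralateral eye. IOP was followed over several hours after instillation and expressed as reduction from baseline, with the 1 h reading compared against vehicle.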

[4] = Toxicity in topically treated NZW rabbit assessed as hyperaemia measured after 3 hrs; design: species or system Oryctolagus cuniculus; conditions: in vivo, topical_or_ocular
[5] = system: SH-SY5Y; test: Effect on MYPT1 expression in human SH-SY5Y cells at 0.1 to 1 uM measured after 12 hrs by western blot assay; type: functional, cell-based; conditions: dose 0.1-1 µM
Summary of the method: (§2)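 SH-SY5Y cells exposed to compound at 0.1, 0.3 and 1 µM for 12 h. Phospho-MYPT1 assessed by western blot, with immunoblots quantified. Significance versus untreated control by t test.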

[6] = biological target: T2, Rho-associated protein kinase 2; test: Inhibition of ROCK2 (unknown origin) at 10 uM
Summary of the method: (§3)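 Kinase selectivity panel of 100 representative kinases, each tested at a fixed 10 µM; inhibition rate recorded per kinase. Values are averages of two independent experiments, mean ± SD.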
Target sequence in this assay (O75116 whole entry, looked up, the tested form may be a part): as the sequence (O75116 whole entry, the tested form may be a part) above

[7] = biological target: T1, Rho-associated protein kinase 1; test: Inhibition of ROCK1 (unknown origin) at 10 uM; summary of the method: as §3
Target sequence in this assay (Q13464 2-1354 limits assumed): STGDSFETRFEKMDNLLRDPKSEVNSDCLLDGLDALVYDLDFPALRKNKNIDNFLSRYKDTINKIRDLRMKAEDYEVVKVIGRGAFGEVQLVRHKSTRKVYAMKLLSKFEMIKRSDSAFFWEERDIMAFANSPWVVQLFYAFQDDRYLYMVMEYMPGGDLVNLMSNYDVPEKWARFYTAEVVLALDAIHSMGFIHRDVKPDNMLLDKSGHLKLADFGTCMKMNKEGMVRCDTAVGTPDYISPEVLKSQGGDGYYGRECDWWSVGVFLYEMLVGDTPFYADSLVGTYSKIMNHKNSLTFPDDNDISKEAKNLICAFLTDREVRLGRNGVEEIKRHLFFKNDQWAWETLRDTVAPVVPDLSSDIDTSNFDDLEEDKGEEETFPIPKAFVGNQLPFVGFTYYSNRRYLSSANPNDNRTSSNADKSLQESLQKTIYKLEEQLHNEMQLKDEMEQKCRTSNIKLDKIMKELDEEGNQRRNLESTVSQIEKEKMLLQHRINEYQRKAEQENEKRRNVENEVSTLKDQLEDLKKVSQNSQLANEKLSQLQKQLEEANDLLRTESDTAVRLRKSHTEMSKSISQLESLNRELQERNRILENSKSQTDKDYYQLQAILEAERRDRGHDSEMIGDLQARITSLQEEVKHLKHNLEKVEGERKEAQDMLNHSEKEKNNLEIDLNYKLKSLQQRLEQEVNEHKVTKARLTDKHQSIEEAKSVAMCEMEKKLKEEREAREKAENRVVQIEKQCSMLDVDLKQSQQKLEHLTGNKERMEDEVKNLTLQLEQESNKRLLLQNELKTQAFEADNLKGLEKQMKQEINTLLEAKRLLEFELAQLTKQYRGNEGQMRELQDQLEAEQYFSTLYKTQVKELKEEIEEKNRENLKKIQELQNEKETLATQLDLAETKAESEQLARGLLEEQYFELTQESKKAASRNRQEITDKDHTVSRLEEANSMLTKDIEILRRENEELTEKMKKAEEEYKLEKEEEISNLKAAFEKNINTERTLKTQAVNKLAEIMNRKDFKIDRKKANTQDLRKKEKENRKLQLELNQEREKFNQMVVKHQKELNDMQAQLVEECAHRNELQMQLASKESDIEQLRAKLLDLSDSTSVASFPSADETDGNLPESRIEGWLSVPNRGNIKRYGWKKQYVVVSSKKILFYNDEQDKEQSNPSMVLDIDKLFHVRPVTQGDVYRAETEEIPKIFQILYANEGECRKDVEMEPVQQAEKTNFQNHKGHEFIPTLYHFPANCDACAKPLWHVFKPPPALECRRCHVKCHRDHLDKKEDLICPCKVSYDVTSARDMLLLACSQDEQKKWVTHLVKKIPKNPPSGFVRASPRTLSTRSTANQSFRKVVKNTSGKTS

[8] = system: SH-SY5Y; test: Inhibition of human ROCK in human SH-SY5Y cells assessed as inhibition of phosphorylation of MYPT1 at 0.1 to 1 uM measured after 12 hrs by western blot assay; type: cell-based; conditions: dose 0.1-1 µM; summary of the method: as §2
[9] = biological target: LIM domain kinase 2 (Homo sapiens) (UniProt P53671); test: Inhibition of LIMK2 (unknown origin) at 10 uM; summary of the method: as §3
Sequence of LIM domain kinase 2 (Homo sapiens) (P53671 whole entry, looked up, the tested form may be a part): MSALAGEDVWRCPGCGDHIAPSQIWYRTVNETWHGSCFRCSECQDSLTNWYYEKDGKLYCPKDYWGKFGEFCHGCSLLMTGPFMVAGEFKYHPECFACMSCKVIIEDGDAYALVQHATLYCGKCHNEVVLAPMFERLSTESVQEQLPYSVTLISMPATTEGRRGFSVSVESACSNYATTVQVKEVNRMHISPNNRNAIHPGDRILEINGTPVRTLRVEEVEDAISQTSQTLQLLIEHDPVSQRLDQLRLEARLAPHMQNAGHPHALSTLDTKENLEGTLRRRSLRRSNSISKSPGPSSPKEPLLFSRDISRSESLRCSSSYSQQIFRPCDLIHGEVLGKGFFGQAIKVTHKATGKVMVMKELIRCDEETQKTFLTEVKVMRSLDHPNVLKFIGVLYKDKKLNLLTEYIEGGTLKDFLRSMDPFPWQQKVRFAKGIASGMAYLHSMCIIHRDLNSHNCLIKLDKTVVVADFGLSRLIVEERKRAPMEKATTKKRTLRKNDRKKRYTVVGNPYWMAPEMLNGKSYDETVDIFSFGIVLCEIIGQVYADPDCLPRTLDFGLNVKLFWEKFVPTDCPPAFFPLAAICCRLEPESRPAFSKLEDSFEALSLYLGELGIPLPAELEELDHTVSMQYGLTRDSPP

| SMILES | IC50 [1] [nM] | IC50 [2] [nM] | other results |
| --- | --- | --- | --- |
| O=C1c2ccc(-c3ccncc3)cc2OCCN1Cc1cccc(OC(F)(F)F)c1 | 9240 | 495 |  |
| COc1cc(CN2CCOc3cc(-c4ccncc4)ccc3C2=O)cc(OC)c1 | 4490 | 217 |  |
| O=Cc1cccc(CN2CCOc3cc(-c4ccncc4)ccc3C2=O)c1 | 668 | 29 |  |
| COc1cccc(CN2CCCc3cc(-c4ccc5[nH]ncc5c4)ccc3C2=O)c1 | > 10000 | 2110 |  |
| COC(=O)c1cccc(CN2CCOc3cc(-c4ccncc4)ccc3C2=O)c1 | 208 | 9 |  |
| COc1cccc(CN2CCOc3cc(-c4ccnc5[nH]ccc45)ccc3C2=O)c1 | 103 | 15 |  |
| O=C1c2ccc(-c3ccncc3)cc2OCCN1Cc1cccc(C(F)(F)F)c1 | 1960 | 133 |  |
| COc1cccc(CN2CC(C)(C)Oc3cc(-c4ccc5[nH]ncc5c4)ccc3C2=O)c1 | 6010 | 749 |  |
| N#Cc1cccc(CN2CCOc3cc(-c4ccncc4)ccc3C2=O)c1 | 3100 | 50 |  |
| COc1cccc(CN2COc3cc(-c4ccc5[nH]ncc5c4)ccc3C2=O)c1 | 1460 | 434 |  |

More lines, main results first:

| IC50 [1] [nM] | IC50 [2] [nM] | SMILES | other results |
| --- | --- | --- | --- |
| 1140 | 15 | COc1cccc(CN2CCOc3cc(-c4ccnc(N)c4)ccc3C2=O)c1 |  |
| > 10000 | 761 | COc1cccc(CN2CCOc3ccc(-c4ccncc4)cc3C2=O)c1 |  |
| 93 | 3 | COc1cccc(CN2CCOc3cc(-c4ccncc4)ccc3C2=O)c1 | Activity [3]: 34.3%; Activity [4]: Non-Toxic; Activity [5]: inactive; inhibition [6]: Active; inhibition [7]: Active; inhibition [8]: Active; inhibition [9]: Active |
| > 10000 | > 10000 | COc1cccc(CN2CCOc3cc(-c4cncnc4)ccc3C2=O)c1 |  |
| > 10000 | > 10000 | COc1cccc(CN2CCOc3cc(-c4ccc5c(c4)OCO5)ccc3C2=O)c1 |  |
| > 10000 | > 10000 | COc1cccc(CN2CCOc3cc(-c4ccc(N)nc4)ccc3C2=O)c1 |  |
| 1080 | 182 | COc1cccc(CN2CCOc3cc(-c4ccc5[nH]ncc5c4)ccc3C2=O)c1 |  |
| > 10000 | 5530 | COc1cccc(CN2CCOc3cc(-c4cnc5[nH]ccc5c4)ccc3C2=O)c1 |  |
